KCNQ1 pot: potentiators or activators of human KCNQ1 potassium channel | P51787 | CHO-K1 KCNQ1, thallium flux FluxOR fluorescence; active compounds read high | B-score at 10 µM | 310,000 tested, 0.35% active | AID 2648;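 active = fluorescence ratio B-score, a plate-corrected score, at least three library SD, with initial intensity B-score within 5 SD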
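Material: CHO-K1 cells stably expressing KCNQ1. Medium: assay buffer for compound exposure, DMSO matched across wells. Reagent: K+/Tl+ depolarizing stimulus. Compound dosing: single-concentration screen. Times: 37 °C overnight plating, 90-min dark dye load, 20-min compound pretreatment. Technique: FluxOR Tl+ flux fluorescence.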
KCNQ1 block: human KCNQ1 channel inhibition; 310,000 tested, 1.3% active; P51787; B-score at 10 µM; CHO-K1 KCNQ1, FluxOR thallium flux fluorescence; active compounds read high; AID 2642;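 active = compounds whose thallium flux B-score, printed positive for inhibition, exceeds three library SD while starting fluorescence stays within three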;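 also: channel opened by potassium depolarization with thallium stimulus after 20 min compound exposure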
KCNK3 inh: human KCNK3 channel inhibition, primary screen; AID 602410; 340,000 tested, 0.84% active; O14649; B-score at 10 µM; CHO-KCNK3 thallium flux, FluxOR fluorescence; active compounds read low;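 active = B-score under library mean minus 4 SD, starting fluorescence ratio at most library mean plus 5 SD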;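 also: more negative B-score means stronger inhibition of thallium flux through KCNK3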
hERG rescue: hERG (human) protection from proarrhythmic block. Q12809. CHO-hERG, FluxOR thallium flux, dofetilide IC70 present. activation (rescue from dofetilide block), less the hit threshold, % at 10 µM. 310,000 tested, 0.51% active. AID 1511;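 active = activation above the mean of controls blocked by dofetilide plus 5 SD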;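 also: thallium influx through hERG after potassium depolarization seen as dye fluorescence rise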
KCNK9 block: human KCNK9 channel inhibition; 310,000 tested, 1.2% active; B-score at 10 µM; HEK293 KCNK9, FluxOR thallium flux fluorescence; active compounds read low; Q9NPC2;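 active = ratio B-score over 3 SD below the library mean, with starting fluorescence within 5 SD of its mean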;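 also: negative B-score means less thallium flux so channel inhibition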
KCNK9 block conf: confirmation of human KCNK9 potassium channel inhibitors | shares compounds with KCNK9 block | HEK293 KCNK9 cells, FluxOR thallium flux fluorescence | inhibition, % at 10 µM | 4,900 tested, 43% active;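 active = thallium signal inhibited by more than 5 SD of the compound-free buffer control wells, on both duplicate plates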;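 also: 0% = assay buffer control wells without compound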
Kir2-1 spec: selectivity of KCNK9 modulators against mouse Kir2.1; shares compounds with KCNK9 block; Kir2.1 cells, FluxOR thallium flux fluorescence; inhibition, % at 10 µM; 4,900 tested, 4% active;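 active = thallium signal drop more than 5 SD beyond the mean of the no-compound control wells, seen in both duplicate plates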;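 also: signal is fluorescence rise after thallium addition divided by baseline fluorescence; plate controls were assay buffer only for no effect and full block by chlorpromazine control for full effect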
Target sequence (P35561 whole entry, looked up): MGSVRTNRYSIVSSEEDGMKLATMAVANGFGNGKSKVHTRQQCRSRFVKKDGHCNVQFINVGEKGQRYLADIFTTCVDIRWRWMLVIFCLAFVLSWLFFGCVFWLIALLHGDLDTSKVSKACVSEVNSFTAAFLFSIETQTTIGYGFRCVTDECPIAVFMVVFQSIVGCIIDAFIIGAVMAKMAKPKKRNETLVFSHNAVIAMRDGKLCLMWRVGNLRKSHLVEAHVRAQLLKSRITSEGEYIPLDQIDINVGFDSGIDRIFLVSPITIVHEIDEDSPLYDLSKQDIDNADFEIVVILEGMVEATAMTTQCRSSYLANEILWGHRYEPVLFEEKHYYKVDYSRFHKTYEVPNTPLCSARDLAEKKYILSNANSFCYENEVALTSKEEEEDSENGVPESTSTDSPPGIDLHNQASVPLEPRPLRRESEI
HEK293 Tl ctr: second counter-screen for KCNK9 modulators: effect in non-induced cells. shares compounds with KCNK9 block. non-induced KCNK9-HEK293, FluxOR thallium flux. inhibition, % at 10 µM. 4,900 tested, 40% active. AID 492997;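 active = thallium signal drop beyond 5 SD of the untreated control mean, on both duplicate plates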;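 also: plate controls were buffer only IC0 wells for no effect and SID17386958 at its maximal inhibitory level for full effect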
An asterisk follows results filed as active; i = inactive; / = no result given. In the library only some 3.1% were active in any assay of this set; here they are far more common.

SMILES	KCNQ1 pot	KCNQ1 block	KCNK3 inh	hERG rescue	KCNK9 block	KCNK9 block conf	Kir2-1 spec	HEK293 Tl ctr
COc1ccccc1-c1nc(C#N)c(N2CCN(c3cccc(Cl)c3)CC2)o1	i	i	i	-13	-8.6*	48%*	i	i
Cc1onc(-c2ccccc2Cl)c1C(=O)Nc1cccc2cccnc12	i	6*	i	-10	-13*	47%*	i	45%*
Cn1nc(-c2ccccc2F)c2cc(C(=O)Nc3ccc4c(c3)OCCO4)sc21	i	i	i	-13	-12*	49%*	i	i
COc1ccc(C2CC(c3cccs3)=Nc3ccccc3S2)cc1 (centres undefined)	i	i	i	-2	-12*	52%*	i	36%*
Cc1cccc(OCCC(=O)Nc2ccc(C)c(S(=O)(=O)N3CCCCC3)c2)c1	i	i	i	-1	i	i	i	i
CSc1nc2ccccc2cc1/C=C(\C#N)c1ccccc1	i	i	i	-5	-13*	54%*	i	42%*
O=c1[nH]c(-c2ccccc2)cs1	i	i	i	-3	i	/	/	/
CCOC(=O)c1c(C)nc2sc3c(=O)n(-c4ccc(C)cc4)cnc3c2c1-c1ccc(OC)cc1	i	i	i	-5	i	/	/	/
CNc1c(NS(=O)(=O)c2ccc(Cl)cc2)c(=O)oc2ccccc12	i	i	i	-11	i	/	/	/
Cc1ccc(NC(=S)N2CCN(S(=O)(=O)c3ccc(F)cc3)CC2)cc1	i	i	i	-10	i	/	/	/
Cc1ccc(S(=O)(=O)N2CCN(S(=O)(=O)N3CCC(C)CC3)CC2)cc1C	i	i	i	-1	i	/	/	/
O=C(C[C@H]1C(=O)N(Cc2ccccc2)C[C@@H]1Cc1ccccc1)Nc1ccccc1	i	i	i	-7	i	i	i	i
Cc1ccc(NC2CCCN(C(=O)c3cccs3)C2)cc1C (centres undefined)	i	i	i	-11	i	i	i	i
Cc1noc(C)c1COc1ccccc1C(=O)NNC(=O)c1ccccc1	i	i	i	-8	i	/	/	/
CN(C)C(=O)CCC(=O)N1CCCC(C(=O)c2ccc(C(F)(F)F)cc2)C1 (centres undefined)	i	i	i	-1	i	/	/	/
COc1ccc(C2=NN(CC(=O)NCC(OC)OC)C(=O)CC2)cc1	i	i	i	-3	i	/	/	/
COc1ccc(NC(C)=O)cc1S(=O)(=O)N1CCn2cccc2C1C (centres undefined)	/	/	i	/	/	/	/	/
CC1(CCC(=O)N2CCCC(N3CCN(c4cccc(C(F)(F)F)c4)CC3)C2)CC1 (centres undefined)	i	i	i	-17	i	i	i	i
CCCc1c(C)nc(N2CCN(c3ccccc3OC)CC2)[nH]c1=O	i	i	i	2	i	/	/	/
COC(=O)c1c(NC(NC(=O)CC(C)C)C(Cl)(Cl)Cl)sc2c1CCC2 (centres undefined)	i	i	i	-12	-9.7*	i	i	49%*
CC(=NNC(=O)c1ccncc1)c1cc(Cl)ccc1Cl	/	/	i	/	/	/	/	/
Clc1ccc(C(c2nnnn2C2CCCCC2)N(Cc2cccnc2)Cc2ccco2)cc1 (centres undefined)	i	i	i	-9	-11*	i	i	45%*
CC(=C/c1ccc(C(C)C)cc1)/C=N/NC(=O)CSc1ccccn1	i	i	i	-2	-20*	60%*	i	45%*
O=C(NNC(=S)Nc1ccc(Cl)cc1Cl)c1ccc(N2CCOCC2)c([N+](=O)[O-])c1	i	6*	i	-10	i	i	i	i
Cc1ccc(S(=O)(=O)N/N=C/c2ccc(OS(=O)(=O)c3ccc(C)c([N+](=O)[O-])c3)cc2)cc1	i	i	i	-10	i	i	i	i
SMILES	KCNQ1 pot	KCNQ1 block	KCNK3 inh	hERG rescue	KCNK9 block	KCNK9 block conf	Kir2-1 spec	HEK293 Tl ctr
CC(C)(C)OC(=O)N[C@H](/C=C/c1ccccc1)C(=O)OC(C)(C)C	/	/	i	/	/	/	/	/
COC(=O)C1=C(C)NC(C)=C(C(=O)OC)C1c1ccc(OC(=O)c2oc3ccccc3c2C)c(OC)c1	i	i	i	-10	-9.6*	62%*	i	34%*
Cc1ccc(C(=O)c2coc3c2C(=O)C(=O)c2ccccc2-3)cc1	i	i	i	-9	-9.4*	i	i	i
Cc1ccc(-c2nc(C3CCN(S(=O)(=O)c4ccc(C(C)(C)C)cc4)CC3)no2)cc1	i	i	i	-7	i	i	i	i
Fc1ccccc1N1CCN(Cc2cc(-c3ccccc3)on2)CC1	i	i	i	-5	i	i	i	i
N#CC1=C(S)N(c2ccccc2)C(c2ccc(-c3cc(Cl)ccc3Cl)o2)NC1=O (centres undefined)	i	i	i	-16	i	/	/	/
O=S(=O)(c1ccc(Cl)cc1)N1CCN=C1SCc1cccc(Cl)c1	i	i	i	-7	i	/	/	/
CC(C)C(=O)Nc1ncc(C(F)(F)F)cc1Cl	i	i	i	-8	i	/	/	/
Cc1cccc(N=Nc2c(C)nn(-c3ccccc3)c2N)c1C	i	i	i	-5	-9.3*	34%*	i	i
N#Cc1ccccc1NC(=O)COc1ccccc1C(=O)Nc1ccccc1	/	/	i	/	/	/	/	/
CC(=O)n1cc([C@H]2C=C(C(=O)NCc3ccccc3)O[C@@H](OCCCCO)C2)c2ccccc21	i	i	i	-13	i	i	i	i
CCOC(=O)C1CCCN(C(=O)c2ccc(Cl)c(S(=O)(=O)N3CCCCCC3)c2)C1 (centres undefined)	i	i	i	-12	i	i	i	i
Cc1ccc(CN2CCN(/N=C/c3ccc(C(=O)O)cc3)CC2)cc1	i	i	i	-11	i	/	/	/
Nc1nc2c(s1)CCc1ccccc1-2	i	i	i	-2	i	/	/	/
O=C(CN(C(=O)c1csnn1)c1cccc(C(F)(F)F)c1)NC1CCCC1	i	i	i	-8	i	/	/	/
Cc1ccc(S(=O)(=O)n2nc(OC(=O)c3c(F)cccc3Cl)cc2N)cc1	i	i	i	-3	-20*	61%*	i	36%*
O=C(CCC(=O)c1ccc(Oc2ccccc2)cc1)Nc1ccc(Cl)cc1Cl	i	i	i	-7	i	i	i	i

Screens: PubChem BioAssay, Johns Hopkins Ion Channel Center
